# Assay results from different studies.
# Lines come from different studies, so protocols differ.
# Target: Vascular endothelial growth factor receptor 2 (KDR, Homo sapiens, UniProt P35968)
SMILES,read-out,action,method,concentration,quantity,value
O=c1[nH]c2ccccc2n1C1CCN(Cc2ccc(-c3[nH]c4cc5ncnc5cc4nc3-c3ccccc3)cc2)CC1,cell-free assay,,,0.5 µM,remaining signal,90.9%
Cn1cc(-c2cc(F)cc(N3CCn4c(cc5c4CCCC5)C3=O)c2CO)cc(Nc2ccc(N3CCN(C4COC4)CC3)cn2)c1=O,enzyme activity,inhibitor,,0.1 µM,inhibition,12%
Nc1ncc(-c2nc(N3CCOCC3)nc(N3CCOCC3)n2)c(C(F)F)n1,cell-free assay,,competition with immobilised ligand,10 µM,remaining binding,41%
COc1ccc2c(c1)/C(=C/c1cnc[nH]1)C(=O)N2,cell-free assay,,,0.5 µM,remaining signal,78.7%
C#Cc1n[nH]c2c(-c3cn([C@@H](C)c4ccccc4)c(=O)[nH]c3=O)cc(F)cc12,enzyme activity,inhibitor,,0.1 µM,inhibition,5.3%
Cn1cncc1[C@](O)(COc1ccc(C#N)cc1-c1ccc(OC(F)(F)F)cc1)c1ccc(C#N)cc1,cell-free assay,,competition with immobilised ligand,1 µM,remaining binding,96%
C#Cc1n[nH]c2c(-c3cn([C@@H](C)c4ccccn4)c(=O)[nH]c3=O)cc(F)cc12,enzyme activity,inhibitor,,0.1 µM,inhibition,6.6%
COCc1c(-c2cc3cc(C)cc(OC)c3s2)c2c(N)ncnn2c1CN1CCNC(=O)C1,cell-free assay,,competition with immobilised ligand,1 µM,inhibition,81%
Cc1nn(C)cc1-c1nc2c(N3CCN(Cc4ccc(Cl)cc4)CC3)c(Cl)cnc2[nH]1,binding,,competition with immobilised ligand,1 µM,remaining binding,12%
COc1ncccc1-c1cnn2ccc(N3CCN(C(=O)OC(C)C)CC3)nc12,binding,,competition with immobilised ligand,1 µM,remaining binding,100%
